# Assay outcomes deposited in PubChem BioAssay by several laboratories.
# MrgX1 ag – human MrgX1 receptor agonism, primary screen. MrgX1-HEK293 cells, Fluo-4 calcium fluorescence, agonist mode; hits give high values. B-score at 10 µM. 310,000 compounds, 0.44% hits. AID 588627;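 active means calcium response B-score plate-corrected fluorescence ratio at least 3 library SD, with starting fluorescence B-score inside 5 SD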
# Target sequence (Q96LB2 whole entry, looked up): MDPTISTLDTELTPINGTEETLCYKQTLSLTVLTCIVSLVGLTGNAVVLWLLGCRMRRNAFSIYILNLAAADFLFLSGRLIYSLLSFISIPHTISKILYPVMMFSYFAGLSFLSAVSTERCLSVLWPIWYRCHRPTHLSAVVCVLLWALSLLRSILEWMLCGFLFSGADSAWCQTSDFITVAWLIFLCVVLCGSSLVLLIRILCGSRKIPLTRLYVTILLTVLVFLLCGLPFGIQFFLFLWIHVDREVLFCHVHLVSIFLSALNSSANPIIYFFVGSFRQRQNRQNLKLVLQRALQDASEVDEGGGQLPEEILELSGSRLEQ
#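 Assay system: MrgX1-expressing HEK293 cells / Amount: fifteen thousand cells per well / Doses: test compound in the initial addition of three / Timing: cells plated overnight, dye loaded 0.5 h 37 °C, 0.5 h room temperature / Technique: kinetic calcium dye fluorescence, Fluo-4 NW / Control set: positive and negative controls per plate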
# MrgX1 antag – blocks BAM8-22 activation of human MrgX1 receptor; Q96LB2; B-score at 10 µM; AID 588676; 310,000 compounds, 1.3% hits; MRGX1-HEK293 calcium flux, Fluo-4, BAM8-22 antagonism; hits give low values;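 active means calcium-response B-score plate-corrected more than 3 library SD below zero, starting fluorescence within 5 deviations, no agonist response on first addition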;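 further: peak minus trough fluorescence over baseline after final BAM8-22 challenge near maximal dose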
# RGS4 inh – human RGS4 inhibition | P49798 | HEK293 M3R/RGS4 inducible, Fluo-4 calcium flux; hits give high values; triggered by carbachol at its EC20 | B-score at 10 µM | 310,000 compounds, 0.45% hits;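 active means B-score, a plate-corrected calcium signal, over three deviations above library mean, with baseline fluorescence within five deviations of library mean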;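 further: RGS4 expression induced by doxycycline in cells with stable M3 receptor; B-score is computed from the integrated fluorescence ratio over baseline after carbachol; higher B-score means a larger calcium signal and so more RGS4 inhibition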
# Target sequence (P49798 whole entry, looked up): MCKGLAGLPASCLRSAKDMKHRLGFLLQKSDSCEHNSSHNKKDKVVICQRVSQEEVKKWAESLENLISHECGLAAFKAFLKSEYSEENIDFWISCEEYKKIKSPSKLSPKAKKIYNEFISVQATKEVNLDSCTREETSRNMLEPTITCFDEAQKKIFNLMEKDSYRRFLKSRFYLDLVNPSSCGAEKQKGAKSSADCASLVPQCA
# RGS4 pot – potentiators or activators of RGS4; AID 463111; HEK293 M3R/inducible RGS4, carbachol calcium flux Fluo4; hits give low values; 310,000 compounds, 0.92% hits; B-score at 10 µM;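 active means B-score of the integrated calcium signal more than 4 SD below the library mean, with starting fluorescence not abnormally high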;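 further: negative B-score means reduced calcium response which marks RGS4 activation or potentiation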
#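 Assay system: HEK293 FlpIn-TREx cells, stable M3R, doxycycline-inducible RGS4 / Probe or stimulus: carbachol, ECmax concentration / Times: overnight RGS4 induction, 30 min dye load 37 °C, 20 min compound RT / Signal: kinetic calcium fluorescence imaging with Fluo4-AM dye, 2 µM / Measure: Agonist-evoked peak-minus-minimum fluorescence over baseline, integrated ratio, B score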
# PHOSPHO1 inh – inhibitors of human PHOSPHO1 phosphatase. Q8TCT1. recombinant PHOSPHO1, absorbance phosphatase assay. inhibition, % at 13.3 µM. 290,000 compounds, 1.1% hits; in the data active means inhibition above about 60%
# MrgX1 allo act – human MrgX1 positive allosteric modulation, primary screen; B-score at 10 µM; Q96LB2; 310,000 compounds, 0.63% hits; MrgX1-HEK293, Fluo-4 calcium flux, FDSS; hits give high values;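 active means plate-corrected calcium response at least 3 library SD above typical, normal starting fluorescence, not activating the receptor alone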;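 further: compound read alongside a low EC10 to EC30 dose of BAM8-22 agonist; peak minus trough fluorescence over baseline measured at the second addition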
# Numbers stand for hits; n = inactive; x = not tested or not shown. Most compounds without a hit are left out; they make up all but 4.5% or so of the library.
SMILES,MrgX1 ag,MrgX1 antag,RGS4 inh,RGS4 pot,PHOSPHO1 inh,MrgX1 allo act
CCc1nnc(NCC(=O)N2CCc3ccccc32)s1,n,n,n,n,69,n
CCn1c(SCC(=O)Nc2ccc(F)cc2)nnc1-c1cnccn1,n,n,n,n,n,n
O=C(Nc1cccnc1)c1ccc2nc(-c3ccccc3)c(-c3ccccc3)nc2c1,n,n,n,-9.8,n,n
Cc1ccnc(NC(=O)CCc2c(C)nc3ncnn3c2C)c1,n,n,n,n,64,n
O=C(Nc1cc2c3c(c1)C1CCCC1CN3CC1CCCC21)c1ccccc1 (stereo not drawn),n,-13,n,-9.8,n,n
O=C(NCCN1CCOCC1)C1CCN(c2ncnc3c2sc2cccc(F)c23)CC1,n,n,n,n,n,n
COc1cc(CNn2cn[nH]c2=S)cc(Cl)c1OCc1ccccc1,n,n,n,n,n,n
Cc1ncc(CO)c2cc(C(=O)Nc3ccccc3Cl)c(=Nc3cccc(C(N)=O)c3)oc12,n,n,n,n,n,n
CCOC(=O)[C@@H]1[C@H]2COc3cc(OC)ccc3[C@@H]2N2C(=O)N(c3ccc(C)cc3)C(=O)[C@@]12C,n,n,n,n,n,n
COc1ccc2nc(NC(=O)CSc3nc(C)cc(=O)[nH]3)sc2c1,n,n,n,n,74,n
Cc1ccc(C(=O)NCC(=O)OC(C)C(=O)Nc2ccc(N(C)C)cc2)cc1C (stereo not drawn),n,n,n,n,n,n
Cc1nc(C)c(/C(O)=C\c2nc3ccc([N+](=O)[O-])cc3oc2=O)o1,n,n,n,n,n,n
N#CCSc1nc2ccc(N3CCCCC3)cc2c(=O)n1Cc1ccccc1,n,n,n,n,66.7,n
O=C(Oc1c(Br)cc(C(=S)N2CCOCC2)cc1Br)c1ccc(Cl)cc1,n,n,n,n,96,n
Cc1cccc(-c2nc(CS(=O)CC(=O)NCCc3ccc(Cl)cc3)c(C)o2)c1 (stereo not drawn),n,n,n,n,n,n
O=C(Nc1ccc2nc3n(c(=O)c2c1)CCCCC3)c1cc([N+](=O)[O-])ccc1F,n,n,n,n,n,n
COc1ccc(Nc2nc(-c3ccccc3O)nc3ccccc23)cc1,n,n,n,-7,n,n
Cc1ccc2[nH]c(=O)c(CNC(C)C)cc2c1,n,n,n,n,62.1,n
CCCCCCCOC(=O)C[N+](C)(C)CCOC1CC2CCC1(C)C2(C)C (stereo not drawn),x,x,n,-8.15,n,x
CN(C)CC/C=C1/c2ccc(F)cc2Sc2ccc(Cl)cc21,n,n,n,-7.8,x,n
Cc1cc(C)nc(SCC(=O)N2CCCCC2)n1,n,n,n,n,n,n
CC1=C/C(=C\C=C(C#N)C#N)N(C)c2ccccc21,n,-5.7,n,n,n,n
C=CCNC(=O)CC1C(=O)NCCN1Cc1ccc(-c2ccccc2)cc1 (stereo not drawn),n,n,n,n,n,n
O=[N+]([O-])c1ccc(C2=NN(c3ccccc3)C(c3ccco3)C2)cc1 (stereo not drawn),x,x,n,-7.2,n,x
COCCSc1ccccc1C(=O)N1CCc2ccccc2C1,n,n,n,n,60.0,n
SMILES,MrgX1 ag,MrgX1 antag,RGS4 inh,RGS4 pot,PHOSPHO1 inh,MrgX1 allo act
CN1CCN(c2ccccc2NC(=O)c2ccc(-c3cccc(Cl)c3)o2)CC1,n,n,n,-8.5,n,n
Cc1ccc(C)c(N2CCN(S(=O)(=O)c3ccc4c(c3)C(C)(C)C(=O)N4C)CC2)c1,n,n,n,n,n,n
Cc1ccc(C(=O)OCCc2sc[n+](Cc3ccccc3)c2C)cc1,n,n,n,-9.1,n,n
Cc1ccc(S(=O)(=O)N(CC(=O)c2ccccc2)C(=O)N2CCN(C)CC2)cc1,x,x,n,n,x,x
Cn1c(=O)[nH]c(=O)c2c1[nH]c(=S)n2Cc1ccc(Cl)cc1,n,n,n,n,n,n
COc1ccc(OC)c(NC(=O)NNS(=O)(=O)c2ccc(C)cc2C)c1,n,n,n,n,n,n
CCOC(=O)CNC(=O)CSc1nnc(-c2ccco2)n1N,n,n,n,n,n,n
CN(C)CCC=C1c2ccccc2CCc2ccccc21,x,x,x,x,n,x
CN(C(=O)COC(=O)c1cccnc1Nc1ccccc1F)C1CCS(=O)(=O)C1 (stereo not drawn),n,n,n,n,n,n
Nc1ccc(NC(=O)NC2CCCCC2)cc1[N+](=O)[O-],n,n,n,n,n,n
COc1cccc(-n2c(SCC(=O)Nc3nc4ccccc4s3)nc3ccccc3c2=O)c1,n,n,n,n,62,n
CCCCNC(=O)c1sc(=S)n2c1[nH]c(=O)c1ccccc12,63.4,n,n,n,n,n
Cc1ccc(-c2cc(C(=O)N/N=C/c3c(C)nn(-c4ccccc4)c3C)n[nH]2)s1,x,x,n,-7.7,n,x
CCOC(=O)c1ccc(NC(=O)N2CCN(c3ccccn3)CC2)cc1,n,n,n,-7.1,n,n
CC(=O)/C(N=Nc1cc2c(cc1[N+](=O)[O-])OCCO2)=C(\C)O,n,n,n,n,n,n
CC(C)OC(=O)CC(=O)c1sc2nc3c(cc2c1N)CN(C)CC3,n,n,n,n,82,n
COCCn1c(C)cc(C(=O)CSc2nc(C)c(C)c(C)n2)c1C,n,n,n,n,n,n
Cc1cc(C)nc(/N=C(\N)Nc2cccc([N+](=O)[O-])c2)n1,40.5,n,n,n,n,n
Cc1cccc2cc(/C=C/C(=O)c3ccco3)c(Cl)nc12,n,n,n,n,n,n
CC(C)=CCCC1=CCC(/C=N/NC(N)=O)C(C)C1 (stereo not drawn),n,n,n,n,n,n
O=C(NN1C(=O)/C(=C\c2cccnc2)SC1=S)C(c1ccccc1)c1ccccc1,n,n,n,-7.3,n,n
Cc1nn(Cc2n[nH]c(=S)n2Cc2ccccc2)c(C)c1Cl,n,n,n,n,99,n
CCOc1cc(/C=N/NC(=O)C(O)(c2ccccc2)c2ccccc2)ccc1OC(=O)c1ccco1,n,n,n,-10.2,x,n
CC1CCN(c2nc(CN3CCCCC3)nc3scc(-c4ccccc4)c23)CC1,n,n,n,-7.4,n,n
CCN(CC)CCCN=Cc1c(-c2ccccc2)[nH]n(-c2nc3ccccc3s2)c1=O,n,n,n,n,n,n
SMILES,MrgX1 ag,MrgX1 antag,RGS4 inh,RGS4 pot,PHOSPHO1 inh,MrgX1 allo act
Cc1ccc(Cl)cc1Nc1nc(-c2sc(NC(=O)C(C)(C)C)nc2C)cs1,n,n,n,n,72,n
N=C1/C(=C\c2ccc(SCc3ccccc3)o2)C(=O)N=C2SC=NN12,n,n,n,n,n,8.7
CCOc1cc(/C=C2/NC(=O)NC2=O)cc([N+](=O)[O-])c1O,n,-7.67,n,n,n,n
Cn1c(/C=C/c2ccc(Br)cc2)c([N+](=O)[O-])c(=O)n(C)c1=O,n,n,n,n,n,n
CCCCN(CCCC)c1nc(OC)nc(-n2nnc(C(C)=O)c2C)n1,n,n,n,n,n,n
CCc1ccccc1N(CC(=O)NC(C)c1ccccc1)S(C)(=O)=O (stereo not drawn),n,n,n,n,n,n
